# Experimental data taken from the EternaBench riboswitch data.
# Test system: MS2 coat protein
# Assay: apparent Kd, MS2 coat protein; higher = weaker binding; RNA-MaP array; FMN 200 µM where present
# Summary of the method: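 The apparent Kd is the median of filtered binding-curve fits, one per cluster, to green signal normalised to red-channel RNA signal and control-cluster median Fmax. The clusters were on Illumina sequencing chips, and stalled E. coli RNA polymerase had transcribed the designs on them. Titration used SNAP-549-labelled MS2 coat protein from 0.7 or 1.5 nM, doubling to 3 µM, without and then with constant ligand, in 100 mM Tris-HCl pH 7.5, 80 mM KCl, 4 mM MgCl2, BSA, DTT, yeast tRNA and Tween-20.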
# [1] = designed as: OFF switch for flavin mononucleotide, no ligand
# [2] = ligand present: flavin mononucleotide, designed as: OFF switch for flavin mononucleotide
# [3] = designed as: ON switch for flavin mononucleotide, no ligand
# [4] = ligand present: flavin mononucleotide, designed as: ON switch for flavin mononucleotide
Sequence,apparent Kd [1] [nM],apparent Kd [2] [nM],apparent Kd [3] [nM],apparent Kd [4] [nM]
GCCAGAGCAGGAUAUCUAAUAUGUCACAUGAGGAUCACCCAUGUCCAGCGAAAGCUGGAGGGAGAAGGGCUCUGGC,65.6,24.4,,
GCCAGAGCAGGAUAUUCAAUAAUUCACAUGAGGAUCACCCAUGUCCAGCGAAAGCUGGAAGGAGAAGGGCUCUGGC,16.3,13.7,,
GCCAGCUCGUGAGGAUAUACAACACUGCUUCGGCAGUGUAUUAAGAUCACAUGAGGAUCACCCAUGUAGAAGGCACGAGCUGAU,13.8,261,,
GCCAGGAUGUAAGGAUAUGCUGAGGAUAACUCAGCAGAAGGUACAUGAGGAUCACCCAUGUAAUCCUAAUAAUAAUAACCUGGC,11.5,17.4,,
GCCAGGUGGGUAGGAUAUGGCUAUGUCUCAUUGCUAGAAGGACCAACUGCUACAUGAGGAUCACCCAUGUCGUAGUGCACCCGG,,,78.9,25.4
GCCAGUUAUGUAGGAUAUGCGCGGCGAGCCUGUGCAGAAGGACAUGAGGAUCACCCAUGUGUUGCGGUCUGAGUACUGAUCGCC,32.9,208,,
GCCAUCACAUGAGGAUAUGCUCCCGUUUCGGGAGCAGAAGGCAUGUCAUAAGACAUGAGGAUCACCCAUGUAUUUAAGAUGGCA,,,227,9.52
GCCAUCGCAUGAGGAUAUGCUCCCGUUUCGGGAGCAGAAGGCAUGUCACAAGACAUGAGGAUCACCCAUGUAGUUAUGAUGGCA,,,221,8.6
GCCAUCGCAUGAGGAUAUGCUCCCGUUUCGGGAGCAGAAGGCAUGUCAUAAGACAUGAGGAUCACCCAUGUAGAUAAGAUGGCA,,,310,11.4
GCCAUCGCAUGAGGAUAUGGUCACGUUUCGUGACCAGAAGGCAUGUCAAUAGACAUGAGGAUCACCCAUGUAGUUAAGAUGGCA,,,680,59.8
GCCAUCGUACGAGGAUAUGGCACCGAAACGGUGCCAGAAGGCGUGUCAAUAGACAUGAGGAUCACCCAUGUAUUAUCGAUGGCA,,,23.2,17.6
GCCGGGCGAGGAUAUACAUGAGGAUCACCCAUGUAGAUCCUCCGGCGAAAGCCGGGUUGUAGAAGGCGCCCGGC,14.9,25.7,,
GCCGUUAAAGGAUAUACAUGAGGAUCACCCAUGUCGGUAUAAAAUUUACCGCCUCCCUGUAGAAGGUUAAGGCA,15.6,19.8,,
GCCUCACAUGAGGAUCACCCAUGUCAGGAUAUAGGAGACGGCAGAAAUUCUGCCGUCGCUAGAAGGGACUGGCA,44.2,86.9,,
GCCUCACAUGAGGAUCACCCAUGUCAGGAUAUCUCGUGCGCAGUAAUUAUCUGGCUAAAGAGAAGGGACAUUAA,47,99,,
GCCUGUGAAGGAUAUACAUGAGGAUCACCCAUGUGGCGGAUAUACCCGCCGAGACCGUGUAGAAGGUCAUAGUA,44,40.8,,
GCCUUACCGGUCAGGAUAUACACUCGUCACUCCUUGUAGAAGGGACAUGAGGAUCACCCAUGUACAUUACAUUC,38.6,38,,
GCCUUACCGGUCAGGAUAUACAUUUGUUACUCUUUGUAGAAGGGACAUGAGGAUCACCCAUGUACAUUACAUUC,19.1,19.2,,
GCCUUAUCGGUCAGGAUAUACACCCGUCACUCCUUGUAGAAGGGACAUGAGGAUCACCCAUGUACAUUACAUUG,31.3,28.1,,
GCCUUAUCGGUCAGGAUAUACACCCGUUAGUUGUUGUAGAAGGGACAUGAGGAUCACCCAUGUACAUUACAUUG,22.8,60,,
GCGAAGAACGAGAAGGCCACUACAUGAGGAUCACCCAUGUCGUGGAGUAUUGGAGGAUAUCGUUAGGCGUCUCAUGAGGACAUA,5.26,5.69,,
GCGAGUAAAGCAGGAUAUCUAUUGUCUCUGUAACAUGAGGAUCACCCAUGUAGAGAAGGGCUUAGUCAUACACUUCGAACUCGC,5.57,5.38,,
GCGAUGAUCGAGAAGGCCACUACAUGAGGAUCACCCAUGUCGUGGUGUAUUGGAGGAUAUCGAUUGGCGCCUUAUGAGGACAUG,5.49,8.22,,
GCGAUUGCGUAGAAGGUACAAUAUAUUUCAUUGUAAGGAUAUACUUACAUGAGGAUCACCCAUGUUAAUGGAAUUUGCAAUCGC,,,74.1,28.9
GCGCAAGCAUGAGGAUAUGUAUUAAAUAAUAAUACAGAAGGCAUGUCAAAUGACAUGAGGAUCACCCAUGUUGGCAAACUGCGC,,,46.4,13
GCGCAGCUGGGUGAGGAUAUCGGUGGUAAAACAUGAGGAUCACCCAUGUCCGGAGCUCGGACUUCCGAGAAGGCACCCGGCUGCA,,,39,9.8
GCGCGCGCAGGAUAUACAAUUGUGUGUGGAAACGCGCGCGUACAUGAGGAUCACCCAUGUAGAAGGGUGUGUGU,445,198,,
GCGUACAUAUCAGGAUAUCAUUGAAUGGAUUAACUCAGUGAAUACAUGAGGAUCACCCAUGUGCUUGAGAAGGGAUUACUACGC,14.7,69.9,,

Sequence,apparent Kd [1] [nM],apparent Kd [2] [nM],apparent Kd [3] [nM],apparent Kd [4] [nM]
GCGUAUAUAAGAUUUAUUAAACAGUCAGAAGGUGAUAAUACGACAUGAGGAUCACCCAUGUAAUUCAAGGAUAUGAUCAUACGC,,,98.5,27.2
GCGUCAGAAUUAAUUGUGUCAUACAGAAGGCAAUAUUAAGGUUAAGACAUGAGGAUCACCCAUGUUGAGGAUAUGUAGUGACGC,10.5,18.6,,
GCGUCAGUUUCACAUGUAAUACAUGAGGAUCACCCAUGUUACUAGGAUAUGUAUUAGAAUUAUCAACAGAAGGAGUAAUGACGC,11.1,12.8,,
GCGUCAUGCAGAGGAUAUUGUUGCGGAUCUCUAUAAGAAGGCUGUACAUGAGGAUCACCCAUGUCACCACAUGAGGGUCACGUG,22.1,41.2,,
GCGUGAAAUGUAGGAUAUGACACAGGAAACUGGUCAGAAGGACAUGAGGAUCACCCAUGUAAAAUGUUCAAGAAUAACACAUGC,30.3,87,,
GCGUUGUACGAGAAGGCCAAUACAUGAGGAUCACCCAUGUUAAGUUGUUUUGGAGGAUAUCGAUCACUUACAAUAAUGCAACGC,7.23,6.31,,
GCUAGGAGUGUGAGGAUAUGCUGAACCUUGGUUCAGCAGAAGGCACAUGAGGAUCACCCAUGUGAAGACCUAGC,25.7,149,,
GCUAGUCAUGUCAGGAUAUGCUGUACCUUGGUACAGCAGAAGGGACAUGAGGAUCACCCAUGUGCCUAACUAGC,39,416,,
GCUAUCGCAUGAGGAUAUGGUCAGCUUUGCUGACCAGAAGGCAUGUCAUAAGACAUGAGGAUCACCCAUGUAGUUAAGAUAGCA,,,840,50.5
GCUCCUCGAGUUAGGAUAUGUCGGCUAUCUAAAUGAUAGAAGGGACAUGAGGAUCACCCAUGUCACGGGAUUGA,56.7,58.7,,
GCUCUAUGCUAGAAGGCGUGAAACAUGAGGAUCACCCAUGUCAGAGAUAUGAGGAUAUAGCAUAGAGCAAAAGACGGAAACGUC,,,13.4,5.41
GCUGCAUAGGCAGGAUAUGCAAAAGCAGAUGCAAAGCAUCUGCAAAAUACAUGAGGAUCACCCAUGUAGAAGGGCCUGUGCAGU,23.1,20.6,,
GCUGCAUGCAGAGGAUAUAUAACAUGAGGAUCACCCAUGUUAAUAAUAUGGAUAAACCAGAUAGUAUAGAAGGCUGCAUGCAGC,19.5,23.8,,
GCUGGUCGAGGAUAUAUAUGACGUGCUUCGGCACGAAGGUCACAUGAGGAUCACCCAUGUAGAAGGCGACCAGC,56.4,390,,
GCUGUAUAUGAGAAGGCGAUCAUGAAACAUGAUCGAGGAUAUCAUGUUUACAUGAGGAUCACCCAUGUAUGGGUAUAAUGCAGC,,,417,24.1
GCUGUCGCAUGAGGAUAUGGUCAGCUUUGCUGACCAGAAGGCAUGUCAAUAGACAUGAGGAUCACCCAUGUAGUUAGGGCGGCU,,,571,57.4
GCUGUCGCGUGAGGAUAUGGUCUGCAGUGCUGACCAGAAGGCAUGUCGAUAGACAUGAGGAUCACCCAUGUGGUUAGGGCGGCU,,,804,351
GCUUGUGAAGGAUAUACUGGAGGAGUGCGAUAGAAGCACGAACAUGAGGAUCACCCAUGUAGAAGGUCAGGCGU,24.4,29.1,,
GGAAAACAUGAGGAUCACCCAUGUGAGGAUAUCGAUGUCCAAAGGAAAGUGCGGGACUCGAGAAGGCACUUGGA,45.4,39,,
GGAAAACAUGAGGAUCACCCAUGUGAGGAUAUCGAUGUCCAGGGCCGGGUGCGGGACUCGAGAAGGCACUUGGA,64.5,41.6,,
GGAAAACAUGAGGAUCACCCAUGUGAGGAUAUGAGCGUCUAGUUGAGAGAUUGGACGCUCAGAAGGCACAUGCC,28.5,247,,
GGAAAUCAUGUAGGAUAUGCAUGGCGAAGCUACGCAGAAGGACAUGAGGAUCACCCAUGUUAAAGCUACCGAGUUCGGUGGCAA,180,148,,
GGAAAUCAUGUAGGAUAUGCAUGGCGAAGCUACGCAGAAGGACAUGAGGAUCACCCAUGUUAUAGCUACCAAGUUAGGUGGCAA,139,144,,
GGAAGUCAAAGACUUCCUUAACGAACAUGAGGAUCACCCAUGUAGGAUAUGCUACUCAAAGAGUAGCAGAAGGACAUGUGUCUU,32.1,168,,
GGACAUGUCGUCUACAUGAGGAUCACCCAUGUCGAUAGACAUGAGGAUAUCGAUAAGAAUUGUAUCGAGAAGGCAUGUAGGUCC,,,68.4,50.6
GGACAUGUCGUCUACAUGAGGAUCACCCAUGUCGAUAGACAUGAGGAUAUCGAUACAAAUUGUAUCGAGAAGGCAUGCAGGUCC,,,18.7,17.7
GGACAUUUACAGAAGGGCAAGUUAGAUAGUGAAUAUUUAGUUCUGACUUGCAGGAUAUGUUGAACAUGAGGAUCACCCAUGUCC,,,14.4,10.6
